What was measured:
[1] = molecular target: Cannabinoid receptor 2 (Homo sapiens) (UniProt P34972); assay: Displacement of [3H]CP-55940 from human CB2 receptor expressed in CHO cells at 10 uM; format: cell-based
Summary of the method: (§1)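 Membranes (40 µg) from CHO cells stably expressing human CB1 or CB2, with 1 nM [3H]SR141716A (CB1) or 1 nM [3H]CP-55,940 (CB2), and compound at 10 µM. Incubated 1 h at 30 °C in Tris-HCl pH 7.4 with MgCl2, EDTA and 0.5% BSA. Nonspecific binding defined with 10 µM HU-210. Bound ligand recovered on PEI-treated GF/B filters for scintillation counting; reported as % radioligand displaced.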

Cannabinoid receptor 1 [2] = molecular target: T1, Cannabinoid receptor 1 (Homo sapiens, UniProt P21554); assay: Displacement of [3H]SR-141,716A from human Cannabinoid receptor 1 (CB1 receptor) expressed in CHO cells at 10 uM; format: cell-based; summary of the method: as §1
Cannabinoid receptor 1 [3] = molecular target: T1, Cannabinoid receptor 1; assay: biochemical; format: cell-based, CHO
Cannabinoid receptor 1 [4] = molecular target: T1, Cannabinoid receptor 1; conditions: CHO, at 10 µM
Cannabinoid receptor 1 [5] = molecular target: T1, Cannabinoid receptor 1; conditions: CHO, 10 uM
Cannabinoid receptor 1 [6] = molecular target: T1, Cannabinoid receptor 1; assay: Inhibition of [3H]SR-141,716A binding to human CB1 receptor expressed in CHO cells; format: cell-based
Summary of the method: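 Competition curves on hCB1-CHO membranes (40 µg) with 1 nM [3H]SR141716A and varying compound concentrations, up to 10^-5 M. Incubated 1 h at 30 °C, pH 7.4, 0.5% BSA; final DMSO below 0.1%. Nonspecific binding defined with 10 µM HU-210; filtration, then counting. Ki derived from IC50 by nonlinear fitting and Cheng-Prusoff (Kd 1.13 nM). Mean ± SEM of at least four experiments, each in duplicate.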

T1 sequence (P21554 whole entry): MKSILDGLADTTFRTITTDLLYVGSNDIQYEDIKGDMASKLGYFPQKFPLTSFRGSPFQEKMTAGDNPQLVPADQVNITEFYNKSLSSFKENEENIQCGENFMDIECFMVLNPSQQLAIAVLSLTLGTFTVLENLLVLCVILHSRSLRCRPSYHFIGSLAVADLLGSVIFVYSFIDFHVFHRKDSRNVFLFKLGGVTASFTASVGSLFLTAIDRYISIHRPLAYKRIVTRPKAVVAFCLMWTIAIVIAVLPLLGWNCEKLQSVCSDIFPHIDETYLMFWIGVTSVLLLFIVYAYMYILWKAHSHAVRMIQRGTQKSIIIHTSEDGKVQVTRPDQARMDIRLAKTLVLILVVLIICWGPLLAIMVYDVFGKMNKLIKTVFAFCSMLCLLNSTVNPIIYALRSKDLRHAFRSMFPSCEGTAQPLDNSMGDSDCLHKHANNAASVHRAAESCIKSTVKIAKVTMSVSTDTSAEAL
Sequence of Cannabinoid receptor 2 (Homo sapiens) (P34972 whole entry): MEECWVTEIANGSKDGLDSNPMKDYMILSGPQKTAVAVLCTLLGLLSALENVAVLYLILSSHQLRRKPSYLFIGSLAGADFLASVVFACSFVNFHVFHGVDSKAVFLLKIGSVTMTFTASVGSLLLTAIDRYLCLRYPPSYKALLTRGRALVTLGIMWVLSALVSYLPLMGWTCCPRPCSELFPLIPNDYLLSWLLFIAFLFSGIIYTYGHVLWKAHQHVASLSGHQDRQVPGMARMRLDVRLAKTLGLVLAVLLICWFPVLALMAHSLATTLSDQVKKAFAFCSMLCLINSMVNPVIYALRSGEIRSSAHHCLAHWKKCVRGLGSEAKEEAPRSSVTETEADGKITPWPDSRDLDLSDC

Structure (SMILES)	Displacement [1]	Displacement (Cannabinoid receptor 1 [2])	Ki (Cannabinoid receptor 1 [3])	Decrease (Cannabinoid receptor 1 [4])	Increase (Cannabinoid receptor 1 [5])	Ki (Cannabinoid receptor 1 [6])
O=C1N(Cc2ccccc2)C(=S)NC1(c1ccccc1)c1ccccc1	< 10%	44.7%	–	–	–	–
CC(C)CN1C(=O)C(c2ccc(Br)cc2)(c2ccc(Br)cc2)NC1=S	< 20%	76.3%	1.78 µM	-74%	–	–
CCCCCCCCN1C(=O)C(c2ccc(Br)cc2)(c2ccc(Br)cc2)NC1=S	< 10%	23.4%	–	–	–	–
O=C1N(CCc2ccccc2)C(=S)NC1(c1ccccc1)c1ccccc1	< 10%	29.3%	–	–	–	–
O=C1N(CCCO)C(=S)NC1(c1ccccc1)c1ccccc1	< 10%	20.8%	–	–	–	–
CCCCN1C(=O)C(c2ccc(I)cc2)(c2ccc(I)cc2)NC1=S	< 20%	77.4%	0.724 µM	-74%	–	–
CCCCN1C(=O)NC(c2ccc(I)cc2)(c2ccc(I)cc2)C1=O	–	–	1.82 µM	-74%	–	–
C=CCN1C(=O)C(c2ccc(Br)cc2)(c2ccc(Br)cc2)NC1=S	< 15%	87.2%	0.871 µM	-74%	–	–
O=C1N(Cc2ccccc2)C(=S)NC1(c1ccc(Cl)cc1)c1ccc(Cl)cc1	< 15%	74.2%	2.19 µM	-74%	–	–
CC(C)N1C(=O)C(c2ccccc2)(c2ccccc2)NC1=S	< 10%	42.8%	–	–	–	–
O=C1N(Cc2ccccc2)C(=S)NC1(c1ccc(Br)cc1)c1ccc(Br)cc1	< 10%	76%	0.993 µM	-74%	–	–
C=CCN1C(=O)C(c2ccccc2)(c2ccccc2)NC1=S	< 15%	40%	–	–	–	–
CCCCN1C(=O)C(c2ccc(Br)cc2)(c2ccc(Br)cc2)NC1=S	< 15%	73.8%	1.41 µM	–	–	–
CCCCCCC(C)(C)c1cc(O)c2c(c1)OC(C)(C)[C@H]1CC=C(CO)C[C@H]21 [DEXANABINOL]	–	–	0.0186 µM	–	130%	–
CC(C)CN1C(=O)C(c2ccccc2)(c2ccccc2)NC1=S	< 10%	34.6%	–	–	–	–
COCCCN1C(=O)C(c2ccccc2)(c2ccccc2)NC1=S	< 15%	29.4%	–	–	–	–
CCCCCCN1C(=O)C(c2ccc(Br)cc2)(c2ccc(Br)cc2)NC1=S	< 10%	45.5%	–	–	–	–
O=C1NC(c2ccc(Br)cc2)(c2ccc(Br)cc2)C(=O)N1Cc1ccccc1	–	–	–	-74%	–	–

Structure (SMILES)	Displacement [1]	Displacement (Cannabinoid receptor 1 [2])	Ki (Cannabinoid receptor 1 [3])	Decrease (Cannabinoid receptor 1 [4])	Increase (Cannabinoid receptor 1 [5])	Ki (Cannabinoid receptor 1 [6])
O=C1N(CCc2ccccc2)C(=S)NC1(c1ccc(Br)cc1)c1ccc(Br)cc1	< 10%	54.6%	–	–	–	> 10 µM
CCCCCCCCN1C(=O)C(c2ccc(Cl)cc2)(c2ccc(Cl)cc2)NC1=S	< 10%	36.6%	–	–	–	–
C=CCN1C(=O)NC(c2ccc(I)cc2)(c2ccc(I)cc2)C1=O	–	–	–	-74%	–	–
CCCCCCCN1C(=O)C(c2ccccc2)(c2ccccc2)NC1=S	< 10%	28.8%	–	–	–	–
CCN1C(=O)C(c2ccc(Br)cc2)(c2ccc(Br)cc2)NC1=S	< 20%	90.9%	2.19 µM	–	–	–
C=CCN1C(=O)C(c2ccc(I)cc2)(c2ccc(I)cc2)NC1=S	< 20%	94.2%	0.589 µM	-74%	–	–
CCN1C(=O)C(c2ccccc2)(c2ccccc2)NC1=S	< 10%	40%	–	–	–	–
CCCCCCCCN1C(=O)C(c2ccccc2)(c2ccccc2)NC1=S	< 20%	38.8%	–	–	–	–
CCCCN1C(=O)NC(c2ccc(Br)cc2)(c2ccc(Br)cc2)C1=O	–	–	–	-74%	–	–
CCCCN1C(=O)C(c2ccccc2)(c2ccccc2)NC1=S	< 10%	42.8%	–	–	–	–
O=C1N(Cc2ccco2)C(=S)NC1(c1ccccc1)c1ccccc1	< 15%	59.2%	–	–	–	–
CCCCCCCN1C(=O)C(c2ccc(Cl)cc2)(c2ccc(Cl)cc2)NC1=S	< 10%	67.8%	–	–	–	–
O=C1N(CCc2ccccc2)C(=S)NC1(c1ccc(Cl)cc1)c1ccc(Cl)cc1	< 15%	79.4%	3.8 µM	–	–	–
CCCCCCCN1C(=O)C(c2ccc(Br)cc2)(c2ccc(Br)cc2)NC1=S	< 10%	34.2%	–	–	–	–
CC(C)N1C(=O)C(c2ccc(Br)cc2)(c2ccc(Br)cc2)NC1=S	< 15%	91.7%	3.63 µM	–	–	–
CCCCCCN1C(=O)C(c2ccccc2)(c2ccccc2)NC1=S	< 10%	38.5%	–	–	–	–
CC(C)CN1C(=O)C(c2ccc(Cl)cc2)(c2ccc(Cl)cc2)NC1=S	< 20%	76.1%	2.09 µM	-74%	–	–

— ChEMBL document CHEMBL1145211, “Substituted 5,5'-diphenyl-2-thioxoimidazolidin-4-one as CB1 cannabinoid receptor ligands: synthesis and pharmacological evaluation” (J Med Chem, 2005)
